Columns and labels:
Bos taurus = species: Bos taurus; assay: Inhibition of [3H]colchicine binding to bovine tubulin at 5 uM measured after 10 mins by scintillation counting
Outline: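 Purified bovine brain tubulin at 1.0 µM was mixed with 5.0 µM [3H]colchicine and inhibitor, plus components that stabilize colchicine binding, in 5% DMSO; tubulin was added last, on ice. Binding ran 10 min at 37 °C and was stopped with ice water. Mixtures were filtered through stacked DEAE-cellulose filters, and bound radiolabel was measured by scintillation counting.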

A498 = assay: Cytotoxicity against human A498 cells assessed as inhibition of cell growth measured after 48 hrs by SRB assay; type: functional
NCI-H522 = assay: Cytotoxicity against human NCI-H522 cells assessed as inhibition of cell growth measured after 48 hrs by SRB assay; type: functional
UACC-62 = assay: Cytotoxicity against human UACC-62 cells assessed as inhibition of cell growth measured after 48 hrs by SRB assay; type: functional
[1] = Relative resistance, ratio of IC50 for antiproliferative activity against human SK-OV-3 MDR-1-6/6 cells expressing Pgp to IC50 antiproliferative activity against human SK-OV-3 cells; type: functional
MDA-MB-435 = assay: Antiproliferative activity against human MDA-MB-435 cell line assessed as inhibition of cell proliferation measured after 48 hrs by SRB assay; type: functional, cell-based; settings: MDA-MB-435, 48 h
Outline: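 MDA-MB-435 melanoma cells were assessed by sulforhodamine B assay. IC50 is the mean ± SD of at least three independent experiments, each run in triplicate.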

SK-OV-3 = assay: Cytotoxicity against human SK-OV-3 cells assessed as inhibition of cell growth measured after 48 hrs by SRB assay; type: functional
[2] = Inhibition of bovine tubulin polymerization assessed as reduction in extent of assembly preincubated for 15 mins followed by addition of reaction mixture measured after 20 mins by turbidimetric assay; set-up: species or system Bos taurus
Outline: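 After chilling, GTP was added (0.4 mM final). Turbidity at 350 nm was read after a jump from 0 °C to 30 °C.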

OVCAR-4 = assay: Cytotoxicity against human OVCAR-4 cells assessed as inhibition of cell growth measured after 48 hrs by SRB assay; type: functional
SW-620 = assay: Cytotoxicity against human SW-620 cells assessed as inhibition of cell growth measured after 48 hrs by SRB assay; type: functional
HL-60(TB) = assay: Cytotoxicity against human HL-60(TB) cells assessed as inhibition of cell growth measured after 48 hrs by SRB assay; type: functional
RXF 393 = assay: Cytotoxicity against human RXF 393 cells assessed as inhibition of cell growth measured after 48 hrs by SRB assay; type: functional
[3] = Cytotoxicity against human SK-MEL-5 cells assessed as inhibition of cell growth measured after 48 hrs by SRB assay; type: functional
HOP-92 = assay: Cytotoxicity against human HOP-92 cells assessed as inhibition of cell growth measured after 48 hrs by SRB assay; type: functional
[4] = Antiproliferative activity against human SK-OV-3 MDR-1-6/6 cells expressing Pgp assessed as decrease in cell growth measured after 48 hrs by SRB method; type: functional; settings: SK-OV-3, 48 h
BT-549 = assay: Cytotoxicity against human BT-549 cells assessed as inhibition of cell growth measured after 48 hrs by SRB assay; type: functional
OVCAR-3 = assay: Cytotoxicity against human OVCAR-3 cells assessed as inhibition of cell growth measured after 48 hrs by SRB assay; type: functional
SF-268 = assay: Cytotoxicity against human SF-268 cells assessed as inhibition of cell growth measured after 48 hrs by SRB assay; type: functional
NCI-H23 = assay: Cytotoxicity against human NCI-H23 cells assessed as inhibition of cell growth measured after 48 hrs by SRB assay; type: functional
RPMI-8226 = assay: Cytotoxicity against human RPMI-8226 cells assessed as inhibition of cell growth measured after 48 hrs by SRB assay; type: functional
[5] = Toxicity in NCr athymic nude nu/nu mouse xenografted human U251 cells assessed as body weight change at 50 mg/kg once in a week relative to temozolomide; type: organism-based; settings: in vivo, 17.5 mg/kg, 168 h, in the assay text read “17.5 mg/kg twice in a week” for “50 mg/kg once in a week”
Outline: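 NCr athymic nu/nu nude mice (8 wk; equal numbers of males and females) received 500,000 U251 glioma cells in the lateral flank. Once tumors were visible, mice were dosed with carrier (5% DMSO, 5% Kolliphor-15, 90% normal saline), temozolomide at 50 mg/kg/wk, or test compound at 17.5 mg/kg twice weekly until the end of the study. Body weight was monitored and tumors were caliper-measured twice weekly; n=6–8.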

NCI/ADR-RES = assay: Cytotoxicity against human NCI/ADR-RES cells assessed as inhibition of cell growth measured after 48 hrs by SRB assay; type: functional
MDA-MB-231 = assay: Cytotoxicity against human MDA-MB-231 cells assessed as inhibition of cell growth measured after 48 hrs by SRB assay; type: functional
SK-MEL-28 = assay: Cytotoxicity against human SK-MEL-28 cells assessed as inhibition of cell growth measured after 48 hrs by SRB assay; type: functional
MCF7 = assay: Cytotoxicity against human MCF7 cells assessed as inhibition of cell growth measured after 48 hrs by SRB assay; type: functional
[6] = Relative resistance, ratio of IC50 for inhibition of beta3 Tubulin (unknown origin) expressed in human HeLa cell line assessed as inhibition of cell proliferation to IC50 antiproliferative activity against human HeLa cells
U-251 [7] = assay: Cytotoxicity against human U251 cell line assessed as inhibition of cell growth after 48 hrs by SRB assay; type: functional, cell-based; settings: U-251, 48 h
Malme-3M = assay: Cytotoxicity against human Malme-3M cells assessed as inhibition of cell growth measured after 48 hrs by SRB assay; type: functional
KM12 = assay: Cytotoxicity against human KM12 cells assessed as inhibition of cell growth measured after 48 hrs by SRB assay; type: functional
T47D = assay: Cytotoxicity against human T47D cells assessed as inhibition of cell growth measured after 48 hrs by SRB assay; type: functional
SF-295 = assay: Cytotoxicity against human SF-295 cells assessed as inhibition of cell growth measured after 48 hrs by SRB assay; type: functional
CCRF-CEM = assay: Cytotoxicity against human CCRF-CEM cells assessed as inhibition of cell growth measured after 48 hrs by SRB assay; type: functional
SF-539 = assay: Cytotoxicity against human SF-539 cells assessed as inhibition of cell growth measured after 48 hrs by SRB assay; type: functional
LOX IMVI = assay: Cytotoxicity against human LOX IMVI cells assessed as inhibition of cell growth measured after 48 hrs by SRB assay; type: functional
HCT-116 = assay: Cytotoxicity against human HCT-116 cells assessed as inhibition of cell growth measured after 48 hrs by SRB assay; type: functional
U-251 [8] = assay: Cytotoxicity against human U-251 cells assessed as inhibition of cell growth measured after 48 hrs by SRB assay; type: functional
NCI-H460 = assay: Cytotoxicity against human NCI-H460 cells assessed as inhibition of cell growth measured after 48 hrs by SRB assay; type: functional
SR = assay: Cytotoxicity against human SR cells assessed as inhibition of cell growth measured after 48 hrs by SRB assay; type: functional

`COc1cccc2cc(N(C)c3nc(C)nc4c3CCC4)ccc12` showed an inhibition (Bos taurus) of 98%, a GI50 (A498) of less than 10 nM and a GI50 (NCI-H522) of less than 10 nM. For the same compound, the GI50 (UACC-62) was 1490 nM, the “Ratio IC50” value [1] was 2.1 and the IC50 (MDA-MB-435) was 2.8 nM. It also gave a GI50 (SK-OV-3) of less than 10 nM, an IC50 [2] of 980 nM and a GI50 (OVCAR-4) of 10.9 nM. For the same compound, the GI50 (SW-620) was less than 10 nM, the GI50 (HL-60(TB)) was less than 10 nM and the GI50 (RXF 393) was less than 10 nM. For the same compound, the GI50 [3] was less than 10 nM, the GI50 (HOP-92) was 28.5 nM and the IC50 [4] was 5.7 nM. It also gave a GI50 (BT-549) of less than 10 nM, a GI50 (OVCAR-3) of less than 10 nM and a GI50 (SF-268) of less than 10 nM. For the same compound, the GI50 (NCI-H23) was less than 10 nM, the GI50 (RPMI-8226) was less than 10 nM and the Activity [5] was “Non-Toxic”. The GI50 (NCI/ADR-RES) was less than 10 nM, the GI50 (MDA-MB-231) was less than 10 nM and the GI50 (SK-MEL-28) was 5630 nM. The GI50 (MCF7) was less than 10 nM, the “Ratio IC50” value [6] was 0.8 and the IC50 (U-251 [7]) was 17.6 nM. It also gave a GI50 (Malme-3M) of 11500 nM, a GI50 (KM12) of less than 10 nM and a GI50 (T47D) of less than 10 nM. The GI50 (SF-295) was less than 10 nM, the GI50 (CCRF-CEM) was less than 10 nM and the GI50 (SF-539) was less than 10 nM. The GI50 (LOX IMVI) was less than 10 nM, the GI50 (HCT-116) was less than 10 nM and the GI50 (U-251 [8]) was less than 10 nM. It also gave a GI50 (NCI-H460) of less than 10 nM and a GI50 (SR) of less than 10 nM.

Source: ChEMBL document CHEMBL4680306, “The 3-D conformational shape of N-naphthyl-cyclopenta[d]pyrimidines affects their potency as microtubule targeting agents and their antitumor activity” (Bioorg Med Chem, 2021)
